Source: PubChem BioAssay (The Scripps Research Institute Molecular Screening Center)
Most compounds without a hit are left out; they make up all but 2.6% or so of the library.
HTRA1 inhibitor = inhibitors of human serine peptidase HTRA1. 0.5% of 340,000 active. recombinant HTRA1, FP-rhodamine activity-based probe, fluorescence polarization. inhibition, % at 5.96 µM; in the data active means inhibition above about 36%;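 further: 0% = enzyme with DMSO and 100% = wells lacking enzyme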
mABHD4 FP = inhibits mouse alpha/beta hydrolase domain 4; 0.54% of 370,000 active; Q8VD66; purified mABHD4, FP-Rh probe fluorescence polarization; inhibition, % at 8.92 µM;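 active means inhibition exceeding the mean over every tested compound plus 3 SD, cut at about 30% in these data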;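 further: 0% = plate median of compound wells and 100% = S159A mutant with DMSO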
Target sequence (Q8VD66 whole entry, looked up, the tested form may be a part): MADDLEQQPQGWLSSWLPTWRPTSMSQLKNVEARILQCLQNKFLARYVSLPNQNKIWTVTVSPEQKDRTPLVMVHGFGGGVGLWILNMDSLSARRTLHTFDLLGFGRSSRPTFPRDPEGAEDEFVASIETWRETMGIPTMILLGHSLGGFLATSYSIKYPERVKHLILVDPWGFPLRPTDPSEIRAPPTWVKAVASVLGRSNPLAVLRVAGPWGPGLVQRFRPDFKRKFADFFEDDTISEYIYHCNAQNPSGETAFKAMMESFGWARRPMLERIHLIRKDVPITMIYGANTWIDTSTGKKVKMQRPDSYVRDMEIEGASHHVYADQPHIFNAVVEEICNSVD
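Material: mouse ABHD4 enzyme, wild type; Benchmarks: S159A mutant high control, sample median low control; Buffer or medium: HEPES pH 7.0, NaCl, Pluronic buffer; Signal: fluorescence polarization; Read-out: percent inhibition of probe binding, normalized to plate controls; Timing: pre-incubation 45 min, probe exposure 60 min, at 25 °C; Dosing: 8.92 µM, single dose.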
SIAE inh = inhibitors of human sialic acid acetylesterase SIAE. Q9HAT2. SIAE FP-Rh probe binding, fluorescence polarization. inhibition, % at 9.66 µM. 0.69% of 370,000 active;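 active means inhibition above a cutoff: mean of compounds within the control limits plus 3 SD of those, cut at about 17% in these data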;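 further: 0% = plate median of compound wells and 100% = probe without SIAE protein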
PRMT1 FP inh = inhibitors of human PRMT1 | 1.3% of 370,000 active | AID 652257 | inhibition, % at 2.79 µM | recombinant PRMT1, activity-based probe fluorescence polarization;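 active means inhibition above about 21% made by adding two undisclosed values, limit read from the data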
Target sequence (Q99873 whole entry, looked up): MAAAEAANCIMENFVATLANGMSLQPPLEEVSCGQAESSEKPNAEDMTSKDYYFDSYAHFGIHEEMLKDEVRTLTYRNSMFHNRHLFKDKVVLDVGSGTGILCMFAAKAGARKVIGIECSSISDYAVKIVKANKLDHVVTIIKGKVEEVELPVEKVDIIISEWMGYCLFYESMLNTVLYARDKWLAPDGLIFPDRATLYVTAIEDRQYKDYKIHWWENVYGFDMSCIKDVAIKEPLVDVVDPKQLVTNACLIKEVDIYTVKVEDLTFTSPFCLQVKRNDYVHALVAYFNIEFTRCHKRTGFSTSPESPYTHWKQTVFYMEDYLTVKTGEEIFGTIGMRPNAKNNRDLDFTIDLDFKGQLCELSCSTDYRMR
TCR-CD3 inh = inhibitors of human TCR-CD3 interaction | AID 651800 | TAMRA-labeled TCR probe fluorescence, biochemical | inhibition, % at 9.4 µM | 0.37% of 360,000 active; in the data active means inhibition above about 19%;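 further: recombinant mutant TCR 2C K166C tagged with TAMRA read by polarization; 0% = receptor in buffer alone and 100% = receptor with positive control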
HTRA1 inh conf = HTRA1 (human) inhibition, confirmation | shares compounds with HTRA1 inhibitor | recombinant HTRA1, FP-rhodamine activity-based probe, fluorescence polarization | inhibition, % at 5.96 µM | 66% of 1,600 active;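 active means mean inhibition over three repeats above a set limit taken from the earlier primary screen, cut at about 37% in these data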;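 further: 0% = HTRA1 with DMSO and 100% = wells lacking HTRA1; inhibitors block probe binding so polarization drops and inhibition rises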
Active calls of the source: *; x = not tested or not shown.

SMILES	HTRA1 inhibitor	mABHD4 FP	SIAE inh	PRMT1 FP inh	TCR-CD3 inh	others
CCN(CC)C(=O)CSc1nc2c(sc(=S)n2CC)c(=O)n1-c1ccccc1	-2.5	-2.2	1.3	-1.9	4.2
COc1ccc(NC(=O)NNC(=O)CCc2ccc(O)c(O)c2)cc1OC	9.7	14.8	7.0	23.4*	7.7
CCN(C(=O)COC(=O)CCC(=O)c1ccc(C)cc1)c1c(N)n(Cc2ccccc2)c(=O)[nH]c1=O	0.2	4.5	-0.2	6.2	-3.3
CC[n+]1ccc(C)c2cc(P(=O)(c3ccccc3)c3ccccc3)ccc21	44.1*	1.1	2.5	7.3	0.8	HTRA1 inh conf=33.0
N#C/C(=C(/O)CCl)c1nc2c(s1)CCc1ccccc1-2	13.2	32.0*	1.7	32.6*	2.4
CCOc1cc(CNc2ccc(O)cc2)ccc1OCc1ccc(Cl)cc1Cl	62.3*	x	x	x	x
O=C1Nc2ccc(Br)cc2C12NNc1ccccc1O2 (stereo unspecified)	49.1*	27.7	16.0	6.8	8.7	HTRA1 inh conf=61.6*
O=C(NC(C(=O)N/N=C/c1ccccc1)c1n[nH]c(=O)c2ccccc12)c1ccccc1 (stereo unspecified)	-23.6	-4.2	-6.5	-1.2	7.5
COc1ccccc1Cc1c(-c2ccccc2)nc2ccc(C)cn12	x	-4.6	2.8	-0.8	-4.4
O=C(Cc1cccc(NC(=O)C2CCN(C(=O)C3CC3)CC2)c1)Nc1cccc(C(=O)N2CCCCC2)c1	4.3	-16.0	1.3	7.6	-4.2
COc1ccc(Cl)cc1C(=O)NNC(=O)COC(=O)CCN=C1NS(=O)(=O)c2ccccc21	8.2	3.0	0.6	0.6	14.6
CCCCN(C(=O)COC(=O)c1ccccc1)c1c(N)n(CCC)c(=O)[nH]c1=O	1.3	0.8	-0.6	1.5	-5.2
O=c1cc(CN2CCCC2)c2ccccc2o1	x	1.0	15.9	2.5	-0.9
CC(C)C[C@H]1CN(CCCC[C@@H]2CNC(=O)C(=O)N2Cc2ccccc2)C(=O)C(=O)N1CC1CCCCC1	x	-7.4	0.6	-1.1	3.2
O=C1c2ccccc2-c2onc3ccc(NCc4ccco4)c1c23	117.1*	x	x	x	x	HTRA1 inh conf=108.4*
O=[N+]([O-])c1ccc(N/N=C/c2cccc(O)c2O)c(S(=O)(=O)N2CCOCC2)c1	58.5*	24.1	10.9	18.0	-10.9	HTRA1 inh conf=54.1*
COc1ccc2cc(CN(CCc3ccccc3)Cc3nnnn3Cc3ccco3)c(=O)[nH]c2c1	-17.0	-4.7	-2.2	22.1*	4.7
O=[N+]([O-])c1ccccc1N/N=C/c1cccc(O)c1O	47.8*	22.8	-15.2	-2.1	-5.3	HTRA1 inh conf=35.9
Cc1ccc(-c2nn(-c3ccccc3)cc2C(=O)N2CCOCC2)cc1	36.2*	-1.4	4.7	-3.6	7.4	HTRA1 inh conf=-5.2
COc1ccc(N2CCN(C(=O)CNC(=O)c3ccc4ccccc4c3)CC2)cc1	-1.4	-0.4	3.4	-0.4	0.6
CCOc1ccc(OCC)c(NC(=O)C2C3C=CC(O3)C2C(=O)O)c1 (stereo unspecified)	7.3	8.0	7.8	2.1	1.8
Fc1c(F)c(F)c(N/N=C/c2c[nH]c3ccccc23)c(F)c1F	42.7*	14.7	13.4	7.4	-5.6	HTRA1 inh conf=41.6*
COc1cc(C(=S)N2CCN(c3ccccc3Cl)CC2)cc(O)c1O	51.4*	23.6	2.2	10.9	16.1	HTRA1 inh conf=83.6*
CC[n+]1ccc(C)c2cc(SC(F)(F)F)ccc21	36.4*	x	x	x	x	HTRA1 inh conf=24.0
CCCCC(=O)NC(c1cccs1)c1cc(Cl)c2cccnc2c1O (stereo unspecified)	54.8*	8.6	13.8	-1.2	-3.9	HTRA1 inh conf=54.9*
SMILES	HTRA1 inhibitor	mABHD4 FP	SIAE inh	PRMT1 FP inh	TCR-CD3 inh	others
Cc1cc(=O)[nH]c(NN=C2CCCCC2C)n1 (stereo unspecified)	x	3.0	3.0	0.1	-7.8
N#C/C(=C\C1=C(N2CCOCC2)C(=C\c2ccc(Cl)cc2)/CC1)C(=O)Nc1ccccc1F	-0.3	-7.8	-49.3	0.7	-10.8
COCCCNC(=O)CC[C@H]1O[C@@H](n2cnc3c(NC(=O)c4ccccc4)ncnc32)[C@H](O)[C@@H]1O	x	8.4	2.0	-2.3	2.9
C[C@@H]1ON(C)[C@H]2C[C@H]3c4cc(-c5ccccc5)ccc4CCN3C[C@@H]12	x	9.8	0.0	1.7	8.6
O=[N+]([O-])c1cc(Cl)c2cccnc2c1O	42.6*	10.1	0.3	7.3	-0.5	HTRA1 inh conf=51.6*
CCc1cc2c(=O)n(Cc3ccco3)c(SCC(=O)NCC3CCCO3)nc2s1 (stereo unspecified)	1.2	0.3	-0.3	2.8	-0.1
COc1cc(CCC(C)=O)ccc1OC(=O)c1c(-c2c(F)cccc2Cl)noc1C	x	-18.8	5.2	-2.0	-1.4
CC(=O)c1ccc(S(=O)(=O)N2CCC(NC(=O)c3ccccc3)CC2)cc1	-4.8	-4.3	-4.8	2.1	-7.8
CCCC(=O)Nc1sc(Cc2ccccc2)c(C)c1C(N)=O	-1.6	-5.5	2.7	23.2*	-3.9
CN(C)Cc1c(O)ccc2occ(C(=O)c3ccccc3)c12	-1.6	11.5	-0.3	4.1	-4.0
CN1/C(=C/C=C/c2n(C)c3cc([N+](=O)[O-])c([N+](=O)[O-])cc3[n+]2C)C(C)(C)c2ccccc21	42.1*	-1.3	6.3	7.1	-8.2	HTRA1 inh conf=41.5*
O=C(Nc1ccc2nc(-c3ccco3)c(-c3ccco3)nc2c1)NC1CC1	50.8*	x	x	x	x
Oc1ccccc1/C=N/NC(=S)NC1CC2CC1C1C=CCC21 (stereo unspecified)	36.8*	6.6	11.5	-0.5	3.8	HTRA1 inh conf=13.9
N#CC1=C2N=C(N)c3ccccc3N2C2=C(C(=O)CCC2)C1c1ccc(F)cc1 (stereo unspecified)	-5.2	7.6	3.4	7.5	-2.6
O=S(=O)(c1ccccc1)N(CC1CO1)c1cc(Cl)ccc1Cl (stereo unspecified)	-5.7	-1.6	-0.1	6.3	-0.5
Cc1cc(N/N=C/c2c[nH]c3ccccc23)c2ccccc2n1	-4.3	-1.9	14.5	-1.4	-2.3
CCOC(=O)C1(C)CCN1C(=O)c1ccc(C(=O)OC)cc1 (stereo unspecified)	x	-6.6	-0.8	-4.4	-2.0
Cc1c2c(=O)n(-c3nc4ccccc4s3)nc-2cc(O)n1Cc1ccccc1	47.1*	x	x	x	x	HTRA1 inh conf=56.8*
Oc1c(I)cc(Cl)c2cccnc12	53.8*	27.1	17.0	-1.8	9.1	HTRA1 inh conf=87.0*
CC1(C)OC(C)(C)C(=N/O)/C1=N\N	x	2.9	2.0	0.5	-1.9
Cc1cccc(NC(=S)N/N=C/c2ccc([N+](=O)[O-])s2)c1	59.5*	-2.9	10.0	0.9	-9.3	HTRA1 inh conf=67.0*
Cc1cc(C)c(S(=O)(=O)/N=C2/C=C(SCC(=O)O)C(=O)c3ccccc32)cc1C	54.3*	x	x	x	x	HTRA1 inh conf=35.5
O=C(NNC(=O)c1ccccc1Br)c1cnccn1	0.0	1.2	1.1	-0.6	-7.5
CC(CC(=O)c1cccs1)CC(=O)c1cccs1	-1.0	4.2	-0.7	-0.2	1.8
